Measured values reported in PubChem BioAssay AID2292 (The Scripps Research Institute Molecular Screening Center, 2010).
This is one part of the list. Values without a mark were called inactive. Activity calls are given as the source filed them.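 Rule for the calls: active = mean inhibition across replicates above a set limit taken from the earlier primary screen (cut at about 28% in these data); inactive = the rest.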

Test system: Epstein-Barr virus nuclear antigen 1 (EBNA-1) DNA-binding domain, Human herpesvirus 4
Assay: blockers of EBV EBNA-1 DNA binding – biochemical, fluorescence polarization, triplicate, confirmation (AID 2292);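 note: plate controls were EBNA-1 protein with DMSO for no effect and wells lacking EBNA-1 for full effect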
Settings: Recombinant EBNA-1 DBD, Cy5-DNA fluorescence polarization; at 14.8 µM; active compounds read high
Procedure, shortened: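 Test system: E. coli-made EBNA-1 DBD, residues 448-610. Compound dosing: one dose, 14.8 µM. Reagent: 10 nM Cy5 DNA hairpin. Detection: fluorescence polarization, excitation 620 nm, emission 688 nm. Repeats: each compound tested in triplicate. Schedule: Protein-probe premix 30 min, compound exposure 1 h, room temperature. Medium: Tris-NaCl buffer, pH 7.4.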

| SMILES | inhibition |
| --- | --- |
| CCOC(=O)c1ccc(NC(=O)C2CC(=O)Nc3nc4ccccc4n32)cc1 (stereo unspecified) | 61% (active) |
| O=C(COc1ccc(/C=N/NC(=O)c2ccc(O)cc2)cc1)Nc1ccc([N+](=O)[O-])cc1 | 51.1% (active) |
| Cc1ccc(-c2nn(-c3ccccc3)cc2/C=C2\SC(=S)N(CCCCCC(=O)O)C2=O)o1 | 16.8% |
| COc1ccc(C)cc1NC(=O)NCc1ccccn1 | -7.1% |
| COc1ccc(C(=O)CSc2nnc(NC(=O)C3CC(=O)N(c4cccc(OC)c4)C3)s2)cc1 (stereo unspecified) | 52.3% (active) |
| CCOc1cccc(NC(=O)Cn2nc(-c3ccc4c(c3)OCCO4)ccc2=O)c1 | 64.7% (active) |
| Cc1cccc(NC(=O)Cn2c(=O)n(Cc3ccccc3)c(=O)c3c(C)c(C)sc32)c1 | 5.76% |
| COc1ccc(CNc2nc3c(c(=O)[nH]c(=O)n3C)n2Cc2ccccc2)cc1 | 7.27% |
| COC(=O)C1=CN(Cc2ccc(OC)cc2)C=C(C(=O)OC)C1c1ccc(O)c(OC)c1 | 37.1% (active) |
| O=C(CCCn1c(SCC(=O)c2ccc(F)cc2)nc2ccccc2c1=O)NCc1ccco1 | 16.5% |
| O=C(Nc1ccc2ccccc2c1)Nc1ccc2snnc2c1 | 142% (active) |
| CCOc1[nH]n(-c2ccc(Cl)cc2)c(=O)c1C=Nc1ccc(O)cc1 | -11.1% |
| C/C(=N\N=C(N)N)c1ccc(Cl)cc1 | 2.77% |
| N#Cc1nc(N)nc(N(c2ccccc2)c2ccccc2)n1 | -5.35% |
| N#Cc1ccc(N2Cc3ccccc3/C2=N/C(=O)Nc2ccc(Cl)cc2)cc1 | 67.7% (active) |
| CCC(=O)Nc1ccc(C(=O)Nc2ccc3c(c2)C(=O)N(CC2CCCO2)C3=O)cc1 (stereo unspecified) | 58.2% (active) |
| Cc1cccc(N(CC(=O)Nc2ccc(-c3nc4ccc(C)cc4s3)cc2)S(C)(=O)=O)c1 | 12.2% |
| CCc1nccn1S(=O)(=O)c1cccc([N+](=O)[O-])c1 | 1.11% |

| SMILES | inhibition |
| --- | --- |
| CCOc1ccc(NC(=O)c2ccc(NC(=O)COC(=O)c3ccc(NC(=O)CC#N)cc3)cc2)cc1 | 3.81% |
| COc1ccc(NC(=O)NCc2ccc3c(c2)OCO3)c(OC)c1 | 57% (active) |
| Nc1nnc(SCC(=O)Nc2ccc3nc(SCC(=O)Nc4ccccc4)sc3c2)s1 | 24.9% |
| COc1ccc(C(=O)Nc2cccc(NC(=O)c3ccc(OC)cc3OC)n2)c(OC)c1 | 31.9% (active) |
| CC(=O)c1c(C)[nH]c(C(=O)OCC(=O)Nc2sc3c(c2C#N)CCCC3)c1C | 25.9% |
| Cc1ccc(C(=O)NNC(=O)c2cc3cc4ccccc4nc3s2)cc1 | 29.3% (active) |
| Nc1ccc(S(=O)(=O)Nc2nccc(/C=C/c3ccc(Br)s3)n2)cc1 | 8.99% |
| COC(=O)CSc1nc(C)c2ccc(OC)cc2n1 | -0.23% |
| CCOc1ccc(OCC)c(NC(=O)C(NS(=O)(=O)c2ccc3c(c2)oc(=O)n3C)C(C)C)c1 (stereo unspecified) | 62.8% (active) |
| COc1ccc(-c2ccc(Nc3ccc(S(=O)(=O)N4CCCC4)cc3)nn2)cc1OC | -1.8% |
| COc1ccc(CCNC(=S)N2CCN(S(=O)(=O)c3ccc(F)cc3)CC2)cc1 | 3.15% |
| Cc1[nH]n(C(N)=S)c(=O)c1N=Nc1ccc(Cl)cc1Cl | -9.96% |
| O=C(Nc1cccc(NC(=O)c2ccc(Br)cc2)c1)c1ccccc1 | 20.8% |
| CCOc1ccc(C(=O)NC(=S)Nc2ccc(NC(=O)C(C)C)cc2)cc1[N+](=O)[O-] | 55.5% (active) |
| Cc1ccc(O)c(/C=N/NC(=O)COc2ccc3c(C)cc(=O)oc3c2)c1 | -12.4% |
| CC(=O)Nc1ccc(S(=O)(=O)NCC(=O)OCc2cc(=O)oc3ccc4ccccc4c23)cc1 | 5.47% |
| COc1ccc(-c2nonc2NC(=O)c2oc3ccc(F)cc3c2C)cc1OC | 58.1% (active) |
| CCOc1cccc(SCc2noc(C(=O)NC(C)C)c2C(=O)O)c1 | -11.1% |
